Experimental data as given in ChEMBL document CHEMBL5724801, “EUbOPEN Chemogenomics Library - Multiplex” (2024).
Values joined by “and” are separate entries in the source; they are usually repeats but may differ in a detail not shown here. Equal entries are not always repeated.

Test system: HEK-293T
Assay: Multiplex assay against HEK293T
Type: toxicity, cell-based
Conditions: human
How it was run: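 Per cents of healthy-nucleus cells form the tubulin, mitochondrial-mass and membrane-permeability phenotype values. Live cells were stained at seeding with Hoechst33342, BioTracker Green Microtubule Cytoskeleton Dye, MitoTracker Red and Annexin V Alexa Fluor 680. After compound addition they were imaged on a CQ1 microscope at 37°C and 5% CO2, and CellPathfinder machine-learning gating split them into Hoechst high-intensity objects or normal cells, normal cells into healthy, pyknosed or fragmented nuclei, and pyknosed cells into mitotic or apoptotic.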

[1] = 12 h, 1 µM, compound concentration 1 uM
[2] = 12 h, 10 µM, compound concentration 10 uM
[3] = 24 h, 1 µM, compound concentration 1 uM
[4] = 24 h, 10 µM, compound concentration 10 uM
[5] = 48 h, 1 µM, compound concentration 1 uM
[6] = 48 h, 10 µM, compound concentration 10 uM

SMILES: CC(C)(O)C(=O)N1CCN(c2ccc(C(F)(F)F)c(C3=C(c4c[nH]c5ccccc45)C(=O)NC3=O)c2)CC1
- Population Apoptotic (%) [1]: 33% and 46%
- Population Fragmented Nuclei (%) [1]: 4% and 5%
- Population Healthy Nuclei (%) [1]: 78% and 76%
- Population Hoechst High Intensity Objects (%) [1]: 8% and 7%
- Population Membrane Permeable-Phenotype (%) [1]: 0%
- Population Mitochondria Different-Phenotype (%) [1]: 43% and 58%
- Population Mitotic Cells (%) [1]: 66% and 53%
- Population Normal (%) [1]: 91% and 92%
- Population Pyknosed Nuclei (%) [1]: 16% and 17%
- Population Tubulin-Different-Phenotype (%) [1]: 28% and 30%
- Total Cell Count [1]: 381 and 293
- Population Apoptotic (%) [2]: 51% and 72%
- Population Fragmented Nuclei (%) [2]: 4% and 3%
- Population Healthy Nuclei (%) [2]: 74% and 75%
- Population Hoechst High Intensity Objects (%) [2]: 10% and 7%
- Population Membrane Permeable-Phenotype (%) [2]: 0%
- Population Mitochondria Different-Phenotype (%) [2]: 61% and 90%
- Population Mitotic Cells (%) [2]: 48% and 27%
- Population Normal (%) [2]: 89% and 92%
- Population Pyknosed Nuclei (%) [2]: 20% and 21%
- Population Tubulin-Different-Phenotype (%) [2]: 62% and 63%
- Total Cell Count [2]: 338 and 203
- Population Apoptotic (%) [3]: 33% and 29%
- Population Fragmented Nuclei (%) [3]: 8% and 5%
- Population Healthy Nuclei (%) [3]: 74% and 79%
- Population Hoechst High Intensity Objects (%) [3]: 5%
- Population Membrane Permeable-Phenotype (%) [3]: 0%
- Population Mitochondria Different-Phenotype (%) [3]: 32% and 48%
- Population Mitotic Cells (%) [3]: 66% and 70%
- Population Normal (%) [3]: 94%
- Population Pyknosed Nuclei (%) [3]: 17% and 14%
- Population Tubulin-Different-Phenotype (%) [3]: 19%
- Total Cell Count [3]: 469 and 335
- Population Apoptotic (%) [4]: 45% and 66%
- Population Fragmented Nuclei (%) [4]: 6% and 2%
- Population Healthy Nuclei (%) [4]: 71%
- Population Hoechst High Intensity Objects (%) [4]: 4% and 7%
- Population Membrane Permeable-Phenotype (%) [4]: 1% and 0%
- Population Mitochondria Different-Phenotype (%) [4]: 48% and 84%
- Population Mitotic Cells (%) [4]: 54% and 34%
- Population Normal (%) [4]: 95% and 92%
- Population Pyknosed Nuclei (%) [4]: 22% and 25%
- Population Tubulin-Different-Phenotype (%) [4]: 43% and 60%
- Total Cell Count [4]: 387 and 212
- Population Apoptotic (%) [5]: 25% and 27%
- Population Fragmented Nuclei (%) [5]: 9% and 10%
- Population Healthy Nuclei (%) [5]: 79%
- Population Hoechst High Intensity Objects (%) [5]: 2% and 5%
- Population Membrane Permeable-Phenotype (%) [5]: 0%
- Population Mitochondria Different-Phenotype (%) [5]: 21% and 29%
- Population Mitotic Cells (%) [5]: 74% and 72%
- Population Normal (%) [5]: 97% and 94%
- Population Pyknosed Nuclei (%) [5]: 10%
- Population Tubulin-Different-Phenotype (%) [5]: 14% and 15%
- Total Cell Count [5]: 780 and 571
- Population Apoptotic (%) [6]: 54% and 78%
- Population Fragmented Nuclei (%) [6]: 8% and 9%
- Population Healthy Nuclei (%) [6]: 71%
- Population Hoechst High Intensity Objects (%) [6]: 8%
- Population Membrane Permeable-Phenotype (%) [6]: 0%
- Population Mitochondria Different-Phenotype (%) [6]: 53% and 71%
- Population Mitotic Cells (%) [6]: 45% and 21%
- Population Normal (%) [6]: 91%
- Population Pyknosed Nuclei (%) [6]: 19%
- Population Tubulin-Different-Phenotype (%) [6]: 25% and 40%
- Total Cell Count [6]: 467 and 227

SMILES: O=C1c2c(Br)c(Br)c(Br)c(Br)c2C(=O)N1c1ncc[nH]1
- Population Apoptotic (%) [1]: 13.1% and 15.91%
- Population Fragmented Nuclei (%) [1]: 2.88% and 4.84%
- Population Healthy Nuclei (%) [1]: 55.33% and 24.19%
- Population Hoechst High Intensity Objects (%) [1]: 0%
- Population Membrane Permeable-Phenotype (%) [1]: 0.52% and 0%
- Population Mitochondria Different-Phenotype (%) [1]: 30.21% and 20%
- Population Mitotic Cells (%) [1]: 86.9% and 84.09%
- Population Normal (%) [1]: 100%
- Population Pyknosed Nuclei (%) [1]: 41.79% and 70.97%
- Total Cell Count [1]: 347 and 124
- Population Apoptotic (%) [2]: 11.88% and 18.7%
- Population Fragmented Nuclei (%) [2]: 3.09% and 4.38%
- Population Hoechst High Intensity Objects (%) [2]: 0.28% and 0%
- Population Membrane Permeable-Phenotype (%) [2]: 0.82% and 0%
- Population Mitochondria Different-Phenotype (%) [2]: 30.74% and 20%
- Population Mitotic Cells (%) [2]: 88.12% and 81.3%
- Population Normal (%) [2]: 99.72% and 100%
- Population Pyknosed Nuclei (%) [2]: 28.37% and 76.88%
- Total Cell Count [2]: 357 and 160
- Population Apoptotic (%) [3]: 7.29% and 20.59%
- Population Fragmented Nuclei (%) [3]: 2.82% and 1.69%
- Population Healthy Nuclei (%) [3]: 81.23% and 40.68%
- Population Hoechst High Intensity Objects (%) [3]: 0%
- Population Membrane Permeable-Phenotype (%) [3]: 0.41% and 0%
- Population Mitochondria Different-Phenotype (%) [3]: 13.29% and 6.25%
- Population Mitotic Cells (%) [3]: 92.71% and 79.41%
- Population Normal (%) [3]: 100%
- Population Tubulin-Different-Phenotype (%) [3]: 8.59% and 6.25%
- Population Apoptotic (%) [4]: 15.38% and 16.98%
- Population Fragmented Nuclei (%) [4]: 2.6% and 2.87%
- Population Healthy Nuclei (%) [4]: 81.63% and 36.21%
- Population Hoechst High Intensity Objects (%) [4]: 0%
- Population Membrane Permeable-Phenotype (%) [4]: 0.42% and 0%
- Population Mitochondria Different-Phenotype (%) [4]: 15.71% and 7.94%
- Population Mitotic Cells (%) [4]: 84.62% and 83.02%
- Population Normal (%) [4]: 100%
- Population Tubulin-Different-Phenotype (%) [4]: 7.64% and 3.17%
- Population Apoptotic (%) [5]: 5.76% and 12.5%
- Population Fragmented Nuclei (%) [5]: 3.26% and 4.05%
- Population Healthy Nuclei (%) [5]: 88.03% and 68.21%
- Population Hoechst High Intensity Objects (%) [5]: 0% and 2.26%
- Population Membrane Permeable-Phenotype (%) [5]: 3.85% and 1.69%
- Population Mitochondria Different-Phenotype (%) [5]: 10.61% and 18.64%
- Population Mitotic Cells (%) [5]: 94.24% and 87.5%
- Population Normal (%) [5]: 100% and 97.74%
- Population Apoptotic (%) [6]: 13.95% and 14.89%
- Population Fragmented Nuclei (%) [6]: 5.46% and 4.92%
- Population Healthy Nuclei (%) [6]: 88.11% and 79.67%
- Population Hoechst High Intensity Objects (%) [6]: 0% and 0.97%
- Population Membrane Permeable-Phenotype (%) [6]: 6.62% and 4.53%
- Population Mitochondria Different-Phenotype (%) [6]: 10.78% and 11.11%
- Population Mitotic Cells (%) [6]: 86.05% and 85.11%
- Population Normal (%) [6]: 100% and 99.03%
- Population Pyknosed Nuclei (%) [6]: 6.43% and 15.41%

SMILES: Cc1onc(-c2ccccc2Cl)c1C(=O)N(C)c1ccc(Cl)cc1
- Population Apoptotic (%) [1]: 35% and 37%
- Population Fragmented Nuclei (%) [1]: 8% and 3%
- Population Healthy Nuclei (%) [1]: 79% and 84%
- Population Hoechst High Intensity Objects (%) [1]: 9% and 6%
- Population Membrane Permeable-Phenotype (%) [1]: 0%
- Population Mitochondria Different-Phenotype (%) [1]: 41% and 59%
- Population Mitotic Cells (%) [1]: 64% and 62%
- Population Normal (%) [1]: 90% and 93%
- Population Pyknosed Nuclei (%) [1]: 12%
- Population Tubulin-Different-Phenotype (%) [1]: 25%
- Total Cell Count [1]: 375 and 320
- Population Apoptotic (%) [2]: 38% and 45%
- Population Fragmented Nuclei (%) [2]: 7% and 4%
- Population Healthy Nuclei (%) [2]: 79% and 80%
- Population Hoechst High Intensity Objects (%) [2]: 12% and 6%
- Population Membrane Permeable-Phenotype (%) [2]: 0%
- Population Mitochondria Different-Phenotype (%) [2]: 49% and 65%
- Population Mitotic Cells (%) [2]: 61% and 54%
- Population Normal (%) [2]: 87% and 93%
- Population Pyknosed Nuclei (%) [2]: 13% and 14%
- Population Tubulin-Different-Phenotype (%) [2]: 43% and 35%
- Total Cell Count [2]: 357 and 330
- Population Apoptotic (%) [3]: 23% and 42%
- Population Fragmented Nuclei (%) [3]: 9% and 5%
- Population Healthy Nuclei (%) [3]: 81%
- Population Hoechst High Intensity Objects (%) [3]: 5% and 3%
- Population Membrane Permeable-Phenotype (%) [3]: 1%
- Population Mitochondria Different-Phenotype (%) [3]: 21% and 44%
- Population Mitotic Cells (%) [3]: 76% and 57%
- Population Normal (%) [3]: 94% and 96%
- Population Pyknosed Nuclei (%) [3]: 9% and 12%
- Population Tubulin-Different-Phenotype (%) [3]: 14% and 18%
- Total Cell Count [3]: 523 and 383
- Population Apoptotic (%) [4]: 45% and 29%
- Population Fragmented Nuclei (%) [4]: 8% and 7%
- Population Healthy Nuclei (%) [4]: 79% and 82%
- Population Hoechst High Intensity Objects (%) [4]: 5% and 3%
- Population Membrane Permeable-Phenotype (%) [4]: 1% and 0%
- Population Mitochondria Different-Phenotype (%) [4]: 32% and 47%
- Population Mitotic Cells (%) [4]: 54% and 70%
- Population Normal (%) [4]: 94% and 96%
- Population Pyknosed Nuclei (%) [4]: 12% and 9%
- Population Tubulin-Different-Phenotype (%) [4]: 20%
- Total Cell Count [4]: 478 and 413
- Population Apoptotic (%) [5]: 21% and 31%
- Population Fragmented Nuclei (%) [5]: 14% and 11%
- Population Healthy Nuclei (%) [5]: 79% and 82%
- Population Hoechst High Intensity Objects (%) [5]: 2%
- Population Membrane Permeable-Phenotype (%) [5]: 0% and 1%
- Population Mitochondria Different-Phenotype (%) [5]: 11% and 23%
- Population Mitotic Cells (%) [5]: 78% and 68%
- Population Normal (%) [5]: 97%
- Population Pyknosed Nuclei (%) [5]: 6% and 5%
- Population Tubulin-Different-Phenotype (%) [5]: 9% and 12%
- Total Cell Count [5]: 932 and 620
- Population Apoptotic (%) [6]: 33% and 20%
- Population Fragmented Nuclei (%) [6]: 14% and 12%
- Population Healthy Nuclei (%) [6]: 76% and 81%
- Population Hoechst High Intensity Objects (%) [6]: 3%
- Population Membrane Permeable-Phenotype (%) [6]: 1% and 0%
- Population Mitochondria Different-Phenotype (%) [6]: 16% and 25%
- Population Mitotic Cells (%) [6]: 66% and 79%
- Population Normal (%) [6]: 96%
- Population Pyknosed Nuclei (%) [6]: 8% and 6%
- Population Tubulin-Different-Phenotype (%) [6]: 15% and 16%
- Total Cell Count [6]: 755 and 652
